Experimental data: ChEMBL document CHEMBL5356938, “Enhancing allosteric inhibition of dihydrodipicolinate synthase through the design and synthesis of novel dimeric compounds” (RSC Med Chem, 2023)

Legend:
[1] = Inhibition of Escherichia coli DHDPS using ASA as substrate assessed as NADPH oxidation to NADP+ preincubated with compound for 12 mins in the presence of NADPH followed by substrate addition by UV/Vis spectrophotometric analysis
Method in brief: (§1)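 Coupled DHDPS–DHDPR assay with final 250 mM HEPES pH 8.0, 0.2 mM NADPH, 1 mM pyruvate, 0.125 mM ASA, 0.0009 mM E. coli DHDPR, 0.00008 mM DHDPS, 0.05% Tween 20 and varied inhibitor. Enzymes, pyruvate, buffer and NADPH were held at 30 °C for 12 min, then ASA was added. NADPH oxidation was followed at 340 nm and 30 °C. Initial rates came from the linear A340 slope, run in triplicate, and were used for IC50.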

[2] = molecular target: T1, 4-hydroxy-tetrahydrodipicolinate synthase 1, chloroplastic (Arabidopsis thaliana, UniProt Q9LZX6); test: Inhibition of Arabidopsis thaliana DHDPS1; method in brief: as §1
T1 sequence (Q9LZX6 whole entry): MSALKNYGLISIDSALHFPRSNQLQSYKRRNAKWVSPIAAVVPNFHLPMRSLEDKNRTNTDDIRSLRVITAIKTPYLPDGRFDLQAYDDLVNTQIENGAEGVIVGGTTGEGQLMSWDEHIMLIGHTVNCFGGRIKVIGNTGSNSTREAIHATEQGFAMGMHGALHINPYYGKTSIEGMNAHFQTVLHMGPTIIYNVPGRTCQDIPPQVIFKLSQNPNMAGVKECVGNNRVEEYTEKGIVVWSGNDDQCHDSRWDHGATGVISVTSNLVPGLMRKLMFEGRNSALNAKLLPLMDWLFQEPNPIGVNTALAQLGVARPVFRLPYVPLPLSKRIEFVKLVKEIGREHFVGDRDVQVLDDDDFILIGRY

[3] = molecular target: T2, 4-hydroxy-tetrahydrodipicolinate synthase 2, chloroplastic (Arabidopsis thaliana, UniProt Q9FVC8); test: Inhibition of Arabidopsis thaliana DHDPS2; method in brief: as §1
T2 sequence (Q9FVC8 whole entry): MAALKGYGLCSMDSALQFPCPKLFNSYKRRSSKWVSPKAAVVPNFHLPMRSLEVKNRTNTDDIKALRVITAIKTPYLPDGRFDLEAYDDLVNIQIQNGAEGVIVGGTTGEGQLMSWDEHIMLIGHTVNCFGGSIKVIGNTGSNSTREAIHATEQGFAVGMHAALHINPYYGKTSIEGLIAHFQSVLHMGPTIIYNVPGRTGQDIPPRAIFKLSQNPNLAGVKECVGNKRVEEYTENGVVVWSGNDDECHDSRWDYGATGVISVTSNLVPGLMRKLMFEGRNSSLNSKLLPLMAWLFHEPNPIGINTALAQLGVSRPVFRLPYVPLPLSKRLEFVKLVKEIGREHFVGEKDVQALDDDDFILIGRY

Row | SMILES | IC50 [1] [µM] | IC50 [2] [µM] | IC50 [3] [µM]
1 | COc1ccc(/C=C2\SC(=O)N([C@H](CC[C@@H](C(=O)O)N3C(=O)S/C(=C\c4ccc(OC)cc4)C3=O)C(=O)O)C2=O)cc1 | 42 | – | –
2 | COc1ccc(/C=C2\SC(=O)N(CC(=O)O)C2=O)cc1 | 47 | 66.2 | 66
3 | CCOC(=O)C(Br)CCC(Br)C(=O)OCC (stereo unspecified) | 77.4 | – | –

These reach a lower IC50 [1]. Values come first.

Row | IC50 [1] [µM] | IC50 [2] [µM] | IC50 [3] [µM] | SMILES
4 | 19.7 | – | – | COc1ccc(/C=C2\SC(=O)N([C@@H](CC[C@@H](C(=O)O)N3C(=O)S/C(=C\c4ccc(OC)cc4)C3=O)C(=O)O)C2=O)cc1 (racemic)
5 | 9.95 | 35.6 | 33.9 | COc1ccc(/C=C2\SC(=O)N([C@H](C[C@@H](C(=O)O)N3C(=O)S/C(=C\c4ccc(OC)cc4)C3=O)C(=O)O)C2=O)cc1
6 | 40.6 | – | – | COc1ccc(/C=C2\SC(=O)N(C(CCCC(C(=O)O)N3C(=O)S/C(=C\c4ccc(OC)cc4)C3=O)C(=O)O)C2=O)cc1 (stereo unspecified)
7 | 30.4 | – | – | COc1ccc(/C=C2\SC(=O)N([C@H](C[C@H](C(=O)O)N3C(=O)S/C(=C\c4ccc(OC)cc4)C3=O)C(=O)O)C2=O)cc1 (racemic)
